Laboratory results as given in ChEMBL document CHEMBL1955834, “Disparate SAR data of griseofulvin analogues for the dermatophytes Trichophyton mentagrophytes, T. rubrum, and MDA-MB-231 cancer cells” (J Med Chem, 2012).
Activity calls are given as the source filed them. The calls are words filed in the database; no cut-off is given here.

What was measured:
[1] = test system: Trichophyton mentagrophytes; assay: Antifungal activity against Trichophyton mentagrophytes IBT 2724 at 50 uM after 7 days by micro broth dilution method; format: functional; details: for inhibition at 50 µM: IBT 2724, 168 h
Summary of the method: (§1)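 T. mentagrophytes IBT2724 was tested by broth microdilution using an 8-fold dilution series of 10 concentrations from 50 μM down to 0.4 μM, with 1% DMSO. The inoculum was prepared per CLSI M38-A2, adjusted to OD530 0.90–1.5 and diluted 50-fold in RPMI/MOPS at pH 7.00. Plates ran 7 days at 37 °C with an OD read-out. IC50 came from a variable-slope sigmoidal fit.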

SCC114 = assay: Cytotoxicity against human SCC114 cells by phenotype-based spindle multipolarity assay; format: functional, cell-based
MDA-MB-231 [2] = assay: Cytotoxicity against human MDA-MB-231 cells assessed as cell viability after 48 hrs by MTT assay; format: functional, cell-based; details: MDA-MB-231, 48 h
Summary of the method: (§2)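 MDA-MB-231 cells were grown in L-15 with 10% FCS at 37 °C and seeded at (2-3) × 10^4 per well. Exposure was 24 and/or 48 h, then MTT for at least 4 h, with absorbance read at 570/630 nm. Each condition had at least 3 replicates, reported as mean ± SD of a representative experiment repeated at least three times.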

Trichophyton rubrum [3] = assay: Antifungal activity against Trichophyton rubrum IBT 29284 at 50 uM after 7 days by micro broth dilution method; format: functional; details: for inhibition at 50 µM: IBT 29284, 168 h
Summary of the method: (§3)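 T. rubrum IBT29284 was tested by broth microdilution using a 4-fold dilution series of 10 concentrations from 50 μM down to 0.2 μM, with 1% DMSO. The inoculum followed CLSI M38-A2, set to OD530 0.90–1.5 and diluted 50-fold in RPMI/MOPS at pH 7.00. Incubation was 7 days at 37 °C, read by OD. IC50 came from a variable-slope sigmoidal fit.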

MDA-MB-231 [4] = assay: Cytotoxicity against human MDA-MB-231 cells assessed as cell viability at 50 uM after 48 hrs by MTT assay; format: functional; details: for inhibition at 50 µM: MDA-MB-231, 48 h; summary of the method: as §2
[5] = Drug degradation in phosphate buffered saline at pH 7.4 assessed as compound hydrolysis after 48 hrs; format: physicochemical; details: read-out: Drug degradation
Summary of the method: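 Oximes were held in PBS at pH 7.4 for 48 h, and hydrolysis to the parent ketones was monitored.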

Trichophyton rubrum [6] = assay: Antifungal activity against Trichophyton rubrum IBT 29284 after 7 days by micro broth dilution method; format: functional, organism-based; details: IBT 29284, 168 h; summary of the method: as §3
[7] = test system: Trichophyton mentagrophytes; assay: Antifungal activity against Trichophyton mentagrophytes IBT 2724 after 7 days by micro broth dilution method; format: functional, organism-based; details: IBT 2724, 168 h; summary of the method: as §1

| IC50 (Trichophyton rubrum [6]) | IC50 [7] | SMILES | IC50 (MDA-MB-231 [2]) | inhibition (Trichophyton rubrum [3]) | also measured |
| --- | --- | --- | --- | --- | --- |
| 2.6 µM | 0.25 µM | COc1cc(OC)c2c(c1Cl)O[C@]1(C2=O)C(OCc2cccc3ccccc23)=CC(=O)C[C@H]1C | 13 µM |  |  |
|  | 1.1 µM | COc1cc(OC)c2c(c1Cl)O[C@]1(C2=O)C(OCc2ccccc2)=C(I)C(=O)C[C@H]1C |  | inactive | inhibition at 50 µM (MDA-MB-231 [4]): < 50% |
| 2 µM | 0.29 µM | CCOc1cc(OC)c(Cl)c2c1C(=O)[C@@]1(O2)C(OC)=CC(=O)C[C@H]1C |  |  | inhibition (MDA-MB-231 [4]): inactive |
| 1.5 µM | 0.06 µM | COc1cc(OC)c2c(c1Cl)O[C@]1(C2=O)C(OCC2CC2)=CC(=O)C[C@H]1C | 9.4 µM |  |  |
| 1.1 µM | 0.26 µM | COc1cc(OC)c2c(c1Cl)O[C@]1(C2=O)C(OCc2ccccc2)=CC(=O)C[C@H]1C | 2.1 µM |  |  |
| 1.5 µM | 0.15 µM | COc1cc(OC)c2c(c1Cl)O[C@]1(C2=O)C(OCc2ccc(C(F)(F)F)cc2)=CC(=O)C[C@H]1C | 7 µM |  |  |
|  | 1.7 µM | COc1cc(OC)c2c(c1Cl)O[C@]1(C2=O)C(OCc2ccc(CO)cc2)=CC(=O)C[C@H]1C | 2.8 µM |  | inhibition at 50 µM (Trichophyton rubrum [3]): < 50% |
| 3.1 µM | 0.11 µM | COc1cc(OC)c2c(c1Cl)O[C@]1(C2=O)C(OC(C)C)=CC(=O)C[C@H]1C | 11 µM |  |  |
| 0.69 µM | 0.25 µM | CCOC1=CC(=O)C[C@@H](C)[C@]12Oc1c(Cl)c(OC)cc(OC)c1C2=O | 13 µM |  |  |
| 6.1 µM | 1.6 µM | COc1cc(OC)c2c(c1Cl)O[C@]1(C2=O)C(Oc2ccccc2)=CC(=O)C[C@H]1C | 7.2 µM |  |  |
|  | 0.7 µM | COc1ccccc1COC1=CC(=O)C[C@@H](C)[C@]12Oc1c(Cl)c(OC)cc(OC)c1C2=O | 11 µM |  | inhibition at 50 µM (Trichophyton rubrum [3]): < 50% |
| 1.3 µM | 0.062 µM | CCOc1cc(OC)c2c(c1Cl)O[C@]1(C2=O)C(OC)=CC(=O)C[C@H]1C | 36 µM |  |  |
|  | 0.17 µM | CCCCCOc1cc(OC)c(Cl)c2c1C(=O)[C@@]1(O2)C(OC)=CC(=O)C[C@H]1C |  |  | inhibition at 50 µM (MDA-MB-231 [4]): < 50%; inhibition at 50 µM (Trichophyton rubrum [3]): < 50% |
|  | 1.3 µM | COc1cc(OC)c2c(c1Cl)O[C@]1(C2=O)C(OCc2ccccn2)=CC(=O)C[C@H]1C | 32 µM |  | inhibition at 50 µM (Trichophyton rubrum [3]): < 50% |
|  | 0.35 µM | COc1cc(OC)c2c(c1Cl)O[C@]1(C2=O)C(OCc2cccnc2)=CC(=O)C[C@H]1C | 10 µM |  | inhibition at 50 µM (Trichophyton rubrum [3]): < 50% |
|  | 0.25 µM | COC1=CC(=O)C[C@@H](C)[C@]12Oc1c(Cl)c(OC)cc(OCc3ccccc3)c1C2=O | 20 µM | inactive | inhibition (SCC114): inactive |
| 0.96 µM | 0.14 µM | COc1cccc(COC2=CC(=O)C[C@@H](C)[C@]23Oc2c(Cl)c(OC)cc(OC)c2C3=O)c1 | 8.1 µM |  |  |
| 2.5 µM | 0.24 µM | COc1cc(OC)c2c(c1Cl)O[C@]1(C2=O)C(OC2CCCC2)=CC(=O)C[C@H]1C | 3.2 µM |  |  |
| 1.6 µM | 0.23 µM | CCCOC1=C(I)C(=O)C[C@@H](C)[C@]12Oc1c(Cl)c(OC)cc(OC)c1C2=O | 8 µM |  |  |
| 1.3 µM | 0.058 µM | COc1cc(OC)c2c(c1Cl)O[C@]1(C2=O)C(SCc2ccccc2)=CC(=O)C[C@H]1C | 4.7 µM |  |  |
| 0.83 µM | 0.041 µM | COc1cc(OC)c2c(c1Cl)O[C@]1(C2=O)C(OCc2ccc(F)cc2)=CC(=O)C[C@H]1C | 6.5 µM |  |  |
|  | 0.28 µM | COc1cc(OC)c2c(c1Cl)O[C@]1(C2=O)C(OCCc2ccccc2)=CC(=O)C[C@H]1C | 17 µM |  | inhibition at 50 µM (Trichophyton rubrum [3]): < 50% |
| 1 µM | 0.24 µM | COc1cc(OC)c2c(c1Cl)O[C@]1(C2=O)C(OCc2ccc(C)cc2)=CC(=O)C[C@H]1C | 1.8 µM |  |  |

The remaining lines, values behind:

| SMILES | IC50 (Trichophyton rubrum [6]) | IC50 [7] | IC50 (MDA-MB-231 [2]) | inhibition (Trichophyton rubrum [3]) | also measured |
| --- | --- | --- | --- | --- | --- |
| COc1cc(OC)c2c(c1Cl)O[C@@]1(C(=O)C=C(OCC3CC3)C[C@H]1C)C2=O |  |  | 52 µM | inactive | inhibition at 50 µM [1]: < 50%; inhibition (SCC114): inactive |
| COc1cc(OC)c2c(c1Cl)O[C@]1(C(=O)CC(=O)C[C@@H]1C)C2=O (relative stereo) |  |  |  | inactive | inhibition at 50 µM [1]: < 50%; inhibition (MDA-MB-231 [4]): inactive |
| COc1cc(OC)c2c(c1Cl)O[C@]1(C2=O)C(OCc2cccc3ccccc23)=C/C(=N\O)C[C@H]1C |  |  | 8.3 µM | inactive | degraded at 48 h [5]: < 5%; inhibition [1]: inactive |
| COc1cc(OC)c2c(c1Cl)O[C@]1(C2=O)C(OCc2ccc(-c3ccccc3)cc2)=CC(=O)C[C@H]1C |  |  | 5.8 µM | inactive | inhibition [1]: inactive |
| COc1cc(OC)c2c(c1Cl)O[C@]1(C2=O)C(OCc2ccncc2)=CC(=O)C[C@H]1C |  |  | 19 µM |  | inhibition at 50 µM [1]: < 50%; inhibition at 50 µM (Trichophyton rubrum [3]): < 50% |
| COC1=CC(=O)C[C@@H](C)[C@]12Oc1c(Cl)c(OC)c(N)c(OC)c1C2=O |  |  |  | inactive | inhibition [1]: inactive; inhibition (MDA-MB-231 [4]): inactive |
| COC1=CC(=O)C[C@@H](C)[C@]12Oc1c(Cl)c(OC)c([N+](=O)[O-])c(OC)c1C2=O |  |  |  | inactive | inhibition [1]: inactive; inhibition (MDA-MB-231 [4]): inactive |
| CCOC1=CC(=O)[C@@]2(Oc3c(Cl)c(OC)cc(OC)c3C2=O)[C@H](C)C1 |  |  |  | inactive | inhibition at 50 µM [1]: < 50%; inhibition (SCC114): inactive; inhibition at 50 µM (MDA-MB-231 [4]): < 50% |
| COc1ccc(COC2=CC(=O)C[C@@H](C)[C@]23Oc2c(Cl)c(OC)cc(OC)c2C3=O)cc1 |  |  |  | inactive | inhibition [1]: inactive; inhibition at 50 µM (MDA-MB-231 [4]): < 50% |
| COc1cc(O)c(Cl)c2c1C(=O)[C@@]1(O2)C(=O)C=C(O)C[C@H]1C |  |  |  | inactive | inhibition [1]: inactive; inhibition (MDA-MB-231 [4]): inactive |
| COC1=CC(=O)C[C@@H](C)[C@]12Oc1c(Cl)c(OC)cc(O)c1C2=O |  |  |  | inactive | inhibition at 50 µM [1]: < 50%; inhibition (MDA-MB-231 [4]): inactive |
| COc1cc(OC)c2c(c1Cl)O[C@@]1(C(=O)C=C(OC(C)C)C[C@H]1C)C2=O |  |  | 48 µM | inactive | inhibition at 50 µM [1]: < 50%; inhibition (SCC114): inactive |
| COC1=CC(=O)C[C@@H](C)[C@]12Oc1c(Cl)c(O)cc(OC)c1C2=O |  |  |  | inactive | inhibition [1]: inactive; inhibition at 50 µM (MDA-MB-231 [4]): < 50% |
| COC1=CC(=O)C[C@@H](C)[C@]12Oc1c(Cl)c(OC)cc(OCc3cccc4ccccc34)c1C2=O |  |  | 17 µM | inactive | inhibition [1]: inactive |
| COC1=CC(=O)[C@@]2(Oc3c(Cl)c(OC)cc(OC)c3C2=O)[C@H](C)C1 |  |  |  | inactive | inhibition [1]: inactive; inhibition (SCC114): inactive; inhibition (MDA-MB-231 [4]): inactive |
| CCCOC1=CC(=O)[C@@]2(Oc3c(Cl)c(OC)cc(OC)c3C2=O)[C@H](C)C1 |  |  | 43 µM | inactive | inhibition at 50 µM [1]: < 50%; inhibition (SCC114): inactive |
| COc1cc(OC)c2c(c1Cl)O[C@]1(C2=O)C(=O)C(C)(C)C(=O)C[C@H]1C |  |  |  | inactive | inhibition [1]: inactive; inhibition (MDA-MB-231 [4]): inactive |
| COc1cc(OC)c2c(c1Cl)O[C@@]1(C(=O)C=C(OCc3ccccc3)C[C@H]1C)C2=O |  |  |  | inactive | inhibition at 50 µM [1]: < 50%; inhibition (SCC114): inactive; inhibition at 50 µM (MDA-MB-231 [4]): < 50% |
| COc1cc(OC)c2c(c1Cl)O[C@]1(C2=O)C(Cl)=CC(=O)C[C@H]1C |  |  | 3.2 µM |  | inhibition at 50 µM [1]: < 50%; inhibition at 50 µM (Trichophyton rubrum [3]): < 50% |
| COc1cc(OC)c2c(c1Cl)O[C@@]1(C2=O)[C@H](C)C[C@H](O)C[C@@H]1OC |  | 3 µM |  |  | inhibition (MDA-MB-231 [4]): inactive; inhibition at 50 µM (Trichophyton rubrum [3]): < 50% |
| COc1cc(OC)c2c(c1Cl)O[C@]1(C2=O)C(OCC23CC4CC(CC(C4)C2)C3)=CC(=O)C[C@H]1C |  |  | 4.7 µM | inactive | inhibition [1]: inactive |
| COc1cccc(COC2=CC(=O)[C@@]3(Oc4c(Cl)c(OC)cc(OC)c4C3=O)[C@H](C)C2)c1 |  |  | 25 µM | inactive | inhibition at 50 µM [1]: < 50% |
| COc1cc(OC)c2c(c1Cl)O[C@@]1(C(=O)C=C(OC3CCCC3)C[C@H]1C)C2=O |  |  | 27 µM | inactive | inhibition at 50 µM [1]: < 50%; inhibition (SCC114): inactive |
| COc1cc(OC)c2c(c1Cl)O[C@@]1(C(=O)C=C(Cl)C[C@H]1C)C2=O |  |  | 1 µM | inactive | inhibition [1]: inactive |
| COC1=C(I)C(=O)C[C@@H](C)[C@]12Oc1c(Cl)c(OC)cc(OC)c1C2=O |  |  | 22 µM | inactive | inhibition at 50 µM [1]: < 50% |
